Measurements as given in ChEMBL document CHEMBL1144974, “Design, synthesis, and activity of novel cis- and trans-3,6-disubstituted pyran biomimetics of 3,6-disubstituted piperidine as potential ligands for the dopamine transporter” (Bioorg Med Chem Lett, 2003).

Assays:
[1] = target: Norepinephrine transporter (Rattus norvegicus, UniProt Q9WTR4); assay: Inhibition of binding of [3H]nisoxetine to (NET) norepinephrine transporter in rat striatum; format: tissue-based
How it was run: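 Radioligand displacement of [3H]nisoxetine labelling NET; other binding conditions are referred to earlier work. Values are means ± SEM of three independent experiments, each assayed in triplicate.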

[2] = species: Rattus norvegicus; assay: Inhibition of [3H]DA dopamine (DA) reuptake activity; format: functional
[3] = target: Sodium-dependent serotonin transporter (Rattus norvegicus, UniProt P31652); assay: Inhibition of binding of [3H]citalopram to (SERT) serotonin transporter in rat striatum; format: tissue-based
Chain of Sodium-dependent serotonin transporter (P31652 whole entry): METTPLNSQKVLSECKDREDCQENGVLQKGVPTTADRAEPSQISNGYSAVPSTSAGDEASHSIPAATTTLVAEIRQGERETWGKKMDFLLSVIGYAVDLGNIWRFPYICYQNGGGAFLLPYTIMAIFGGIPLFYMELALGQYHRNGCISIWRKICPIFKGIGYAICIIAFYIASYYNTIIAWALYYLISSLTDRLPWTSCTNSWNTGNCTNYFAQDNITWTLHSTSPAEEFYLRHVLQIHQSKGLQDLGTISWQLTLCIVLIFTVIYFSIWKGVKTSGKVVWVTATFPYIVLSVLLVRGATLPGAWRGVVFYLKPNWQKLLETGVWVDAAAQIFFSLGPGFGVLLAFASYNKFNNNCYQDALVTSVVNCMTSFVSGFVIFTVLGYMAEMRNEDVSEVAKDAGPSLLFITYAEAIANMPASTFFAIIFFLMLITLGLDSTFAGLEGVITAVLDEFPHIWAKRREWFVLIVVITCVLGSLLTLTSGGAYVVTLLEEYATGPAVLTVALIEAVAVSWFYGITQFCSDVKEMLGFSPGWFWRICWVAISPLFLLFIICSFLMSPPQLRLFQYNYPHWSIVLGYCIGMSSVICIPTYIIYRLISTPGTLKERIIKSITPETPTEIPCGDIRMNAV

[4] = target: Sodium-dependent dopamine transporter (Rattus norvegicus, UniProt P23977); assay: Inhibition of binding of [3H]WIN-35 428 to (DAT) dopamine transporter in rat striatum; format: tissue-based
Chain of Sodium-dependent dopamine transporter (P23977 whole entry): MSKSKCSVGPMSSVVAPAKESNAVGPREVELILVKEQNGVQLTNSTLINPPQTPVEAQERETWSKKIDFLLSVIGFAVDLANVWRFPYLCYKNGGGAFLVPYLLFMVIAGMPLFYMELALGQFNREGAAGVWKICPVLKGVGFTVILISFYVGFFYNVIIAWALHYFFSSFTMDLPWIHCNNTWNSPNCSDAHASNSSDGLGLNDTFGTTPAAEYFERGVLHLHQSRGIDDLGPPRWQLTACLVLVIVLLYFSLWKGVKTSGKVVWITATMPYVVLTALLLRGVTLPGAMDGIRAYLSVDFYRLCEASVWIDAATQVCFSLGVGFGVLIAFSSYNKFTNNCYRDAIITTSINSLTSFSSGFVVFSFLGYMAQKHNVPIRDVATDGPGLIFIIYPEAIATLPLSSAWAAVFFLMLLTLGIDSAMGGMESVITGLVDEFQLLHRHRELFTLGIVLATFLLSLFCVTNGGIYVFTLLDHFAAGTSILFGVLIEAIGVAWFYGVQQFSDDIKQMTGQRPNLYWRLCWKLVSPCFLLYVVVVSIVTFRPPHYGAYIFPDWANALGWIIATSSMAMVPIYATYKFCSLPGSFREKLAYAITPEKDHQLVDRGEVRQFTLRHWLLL

Chain of Norepinephrine transporter (Q9WTR4 whole entry): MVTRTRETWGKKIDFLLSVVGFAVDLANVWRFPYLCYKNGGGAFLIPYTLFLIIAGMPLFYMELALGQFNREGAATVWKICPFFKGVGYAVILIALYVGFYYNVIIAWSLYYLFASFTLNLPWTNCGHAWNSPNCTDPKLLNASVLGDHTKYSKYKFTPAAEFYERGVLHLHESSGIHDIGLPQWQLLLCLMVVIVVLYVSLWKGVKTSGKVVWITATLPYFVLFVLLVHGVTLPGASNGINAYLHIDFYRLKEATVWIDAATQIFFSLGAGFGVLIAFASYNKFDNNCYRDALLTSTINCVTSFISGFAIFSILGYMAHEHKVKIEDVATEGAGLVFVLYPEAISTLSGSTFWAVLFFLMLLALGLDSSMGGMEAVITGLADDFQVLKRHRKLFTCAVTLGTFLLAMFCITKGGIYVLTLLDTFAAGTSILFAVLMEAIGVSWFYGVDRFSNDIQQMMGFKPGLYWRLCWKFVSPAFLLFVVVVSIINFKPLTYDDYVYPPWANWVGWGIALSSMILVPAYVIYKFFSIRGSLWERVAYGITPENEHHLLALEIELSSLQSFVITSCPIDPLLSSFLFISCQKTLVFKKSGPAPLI

With `Fc1ccc(CNC2CCC(C(c3ccccc3)c3ccccc3)NC2)cc1` (configuration not stated) as the compound, how does the IC50 [1] read?
Its IC50 is 1.02 µM.

And the IC50 [2]?
Its IC50 is 0.0457 µM.

What about the IC50 [3] of the same compound?
Its IC50 is 2.22 µM.

And the IC50 [4]?
The IC50 was 0.0325 µM.

How did the IC50 [2] turn out when `O=[N+]([O-])c1ccc(CNC2CCC(C(c3ccccc3)c3ccccc3)OC2)cc1` (racemic) was run?
The IC50 was 0.102 µM.

What about the IC50 [4] of the same compound?
The IC50 was 0.0383 µM.

`COc1ccc(CNC2CCC(C(c3ccccc3)c3ccccc3)OC2)cc1` (racemic) was tested. Which IC50 [2] did it give?
The IC50 was 0.0595 µM.

And the IC50 [4]?
The IC50 was 0.084 µM.

For `N#Cc1ccc(CNC2CCC(C(c3ccccc3)c3ccccc3)OC2)cc1` (racemic), which IC50 [1] is on record?
The IC50 was 1.58 µM.

And the IC50 [3]?
Its IC50 is 0.863 µM.

How did the IC50 [1] turn out when `Fc1ccc(CNC2CCC(C(c3ccccc3)c3ccccc3)OC2)cc1` (racemic) was run?
The IC50 was 0.232 µM.

What about the IC50 [2] of the same compound?
Its IC50 is 0.156 µM.

What about the IC50 [3] of the same compound?
Its IC50 is 1.86 µM.

And the IC50 [4]?
Its IC50 is 0.163 µM.

`Fc1ccc(CNC2CCC(C(c3ccccc3)c3ccccc3)OC2)cc1` (single isomer, unassigned) was tested. Which IC50 [1] did it give?
Its IC50 is 12.7 µM.

And the IC50 [3]?
The IC50 was 8.41 µM.

And the IC50 [4]?
Its IC50 is 0.313 µM.
